# Measured values published in ChEMBL document CHEMBL1144979, “Combinatorial modification of natural products: synthesis and in vitro analysis of derivatives of thiazole peptide antibiotic GE2270 A: A-ring modifications” (Bioorg Med Chem Lett, 2003).
# Experiments:
# Type in all cases: functional
# [1] = tested on: Enterococcus faecium; assay: In vitro antibacterial activity against Vancomycin-susceptible Enterococcus faecium BM4147.1
# Summary of the method: (§1)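 MICs by NCCLS broth dilution guidelines, modified by adding 0.02% bovine serum albumin to the growth medium; purified, resynthesized compounds tested against the expanded bacterial panel.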
# [2] = tested on: Enterococcus faecalis; assay: In vitro antibacterial activity against Vancomycin-resistant Enterococcus faecalis ATCC 51299
# [3] = tested on: Staphylococcus aureus; assay: In vitro antibacterial activity against methicillin sensitive Staphylococcus aureus ATCC 25923; summary of the method: as §1
# [4] = tested on: Staphylococcus aureus; assay: In vitro antibacterial activity against methicillin resistant Staphylococcus aureus (MRSA) ATCC 33591
# [5] = tested on: Escherichia coli; assay: In vitro antibacterial activity against Escherichia coli (A G100B); summary of the method: as §1
# [6] = tested on: Haemophilus influenzae; assay: In vitro antibacterial activity against Haemophilus influenzae (ATTC31517); summary of the method: as §1
# [7] = tested on: Staphylococcus epidermidis; assay: In vitro antibacterial activity against Staphylococcus epidermidis (ATCC 12228); summary of the method: as §1
# [8] = tested on: Streptococcus pneumoniae; assay: In vitro antibacterial activity against Streptococcus pneumoniae (ATTC49619); summary of the method: as §1
# [9] = tested on: Streptococcus pyogenes; assay: In vitro antibacterial activity against Streptococcus pyogenes (ATTC19615); summary of the method: as §1
# [10] = tested on: Haemophilus influenzae; assay: In vitro antibacterial activity against Haemophilus influenzae (acr, LS-2); summary of the method: as §1
Compound,MIC [1] [µg/mL],MIC [2] [µg/mL],MIC [3] [µg/mL],MIC [4] [µg/mL],MIC [5] [µg/mL],MIC [6] [µg/mL],MIC [7] [µg/mL],MIC [8] [µg/mL],MIC [9] [µg/mL],MIC [10] [µg/mL]
CNC(=O)C[C@@H]1NC(=O)c2csc(n2)-c2ccc(-c3nc(C(=O)NCCC[N+]4([O-])CCOCC4)cs3)nc2-c2csc(n2)-c2csc(n2)C(C(O)c2ccccc2)NC(=O)CNC(=O)c2nc(sc2COC)[C@H](C(C)C)NC(=O)c2nc1sc2C (stereo partly specified),1,2,2,2,,,,,,
CNC(=O)C[C@@H]1NC(=O)c2csc(n2)-c2ccc(-c3nc(C(=O)NCCO)cs3)nc2-c2csc(n2)-c2csc(n2)C(C(O)c2ccccc2)NC(=O)CNC(=O)c2nc(sc2COC)[C@H](C(C)C)NC(=O)c2nc1sc2C (stereo partly specified),0.03,0.03,0.06,0.125,,,,,,
CNC(=O)C[C@@H]1NC(=O)c2csc(n2)-c2ccc(-c3nc(C(=O)N4CC(C(N)=O)C4)cs3)nc2-c2csc(n2)-c2csc(n2)C(C(O)c2ccccc2)NC(=O)CNC(=O)c2nc(sc2COC)[C@H](C(C)C)NC(=O)c2nc1sc2C (stereo partly specified),,,,0.06,,,,,,
CNC(=O)C[C@@H]1NC(=O)c2csc(n2)-c2ccc(-c3nc(COC(=O)NCCCC(=O)O)cs3)nc2-c2csc(n2)-c2csc(n2)C(C(O)c2ccccc2)NC(=O)CNC(=O)c2nc(sc2COC)[C@H](C(C)C)NC(=O)c2nc1sc2C (stereo partly specified),0.06,0.125,0.25,0.125,> 16,16,0.25,2,8,4
CNC(=O)C[C@@H]1NC(=O)c2csc(n2)-c2ccc(-c3nc(C(=O)NCCCCCC(=O)O)cs3)nc2-c2csc(n2)-c2csc(n2)C(C(O)c2ccccc2)NC(=O)CNC(=O)c2nc(sc2COC)[C@H](C(C)C)NC(=O)c2nc1sc2C (stereo partly specified),0.03,0.03,0.06,0.015,,,,,,
CNC(=O)C[C@@H]1NC(=O)c2csc(n2)-c2ccc(-c3nc(C(=O)N4CC(C(=O)N[C@H](CCC(=O)O)C(=O)O)C4)cs3)nc2-c2csc(n2)-c2csc(n2)C(C(O)c2ccccc2)NC(=O)CNC(=O)c2nc(sc2COC)[C@H](C(C)C)NC(=O)c2nc1sc2C (stereo partly specified),,,> 32,> 32,,,,,,
CNC(=O)C[C@@H]1NC(=O)c2csc(n2)-c2ccc(-c3nc(C(=O)NCCCN)cs3)nc2-c2csc(n2)-c2csc(n2)C(C(O)c2ccccc2)NC(=O)CNC(=O)c2nc(sc2COC)[C@H](C(C)C)NC(=O)c2nc1sc2C (stereo partly specified),2,2,1,1,,,,,,
CNC(=O)C[C@@H]1NC(=O)c2csc(n2)-c2ccc(-c3nc(C(=O)NCCC(=O)O)cs3)nc2-c2csc(n2)-c2csc(n2)C(C(O)c2ccccc2)NC(=O)CNC(=O)c2nc(sc2COC)[C@H](C(C)C)NC(=O)c2nc1sc2C (stereo partly specified),0.06,0.06,0.5,0.5,,,,,,
CNC(=O)C[C@@H]1NC(=O)c2csc(n2)-c2ccc(-c3nc(C(=O)NCCCCN=C(N)N)cs3)nc2-c2csc(n2)-c2csc(n2)C(C(O)c2ccccc2)NC(=O)CNC(=O)c2nc(sc2COC)[C@H](C(C)C)NC(=O)c2nc1sc2C (stereo partly specified),8,8,8,4,,,,,,
CNC(=O)C[C@@H]1NC(=O)c2csc(n2)-c2ccc(-c3nc(C(=O)NCCCCO)cs3)nc2-c2csc(n2)-c2csc(n2)C(C(O)c2ccccc2)NC(=O)CNC(=O)c2nc(sc2COC)[C@H](C(C)C)NC(=O)c2nc1sc2C (stereo partly specified),0.06,0.125,0.125,0.125,,,,,,
CNC(=O)C[C@@H]1NC(=O)c2csc(n2)-c2ccc(-c3nc(C(=O)N[C@@H](CO)C(=O)N4CCC[C@H]4C(N)=O)cs3)nc2-c2csc(n2)-c2csc(n2)C(C(O)c2ccccc2)NC(=O)CNC(=O)c2nc(sc2COC)[C@H](C(C)C)NC(=O)c2nc1sc2C (stereo partly specified),,,,0.25,,,,,,
CNC(=O)C[C@@H]1NC(=O)c2csc(n2)-c2ccc(-c3nc(C(=O)NCCN)cs3)nc2-c2csc(n2)-c2csc(n2)C(C(O)c2ccccc2)NC(=O)CNC(=O)c2nc(sc2COC)[C@H](C(C)C)NC(=O)c2nc1sc2C (stereo partly specified),2,2,2,1,,,,,,
CNC(=O)C[C@@H]1NC(=O)c2csc(n2)-c2ccc(-c3nc(C(=O)NCCN4CCOCC4)cs3)nc2-c2csc(n2)-c2csc(n2)C(C(O)c2ccccc2)NC(=O)CNC(=O)c2nc(sc2COC)[C@H](C(C)C)NC(=O)c2nc1sc2C (stereo partly specified),0.06,0.06,0.5,0.25,,,,,,
CN[C@H](CC(C)C)C(=O)N[C@H]1C(=O)N[C@@H](CC(N)=O)C(=O)N[C@H]2C(=O)N[C@H]3C(=O)N[C@H](C(=O)N[C@H](C(=O)O)c4cc(O)cc(O)c4-c4cc3ccc4O)[C@H](O)c3ccc(c(Cl)c3)Oc3cc2cc(c3O[C@@H]2O[C@H](CO)[C@@H](O)[C@H](O)[C@H]2O[C@H]2C[C@](C)(N)[C@H](O)[C@H](C)O2)Oc2ccc(cc2Cl)[C@H]1O [VANCOMYCIN],,> 16,,,> 16,> 16,,0.125,0.25,> 16
